Data reported in ChEMBL document CHEMBL1143874, “Diazen-1-ium-1,2-diolated and nitrooxyethyl nitric oxide donor ester prodrugs of anti-inflammatory (E)-2-(aryl)-3-(4-methanesulfonylphenyl)acrylic acids: synthesis, cyclooxygenase inhibition, and nitric oxide release studies” (Bioorg Med Chem, 2008).

Experiments:
[1] = target: T1, Prostaglandin G/H synthase 1 (Ovis aries, UniProt P05979); experiment: Inhibition of ovine COX1 by enzyme immunoassay
T1 sequence (P05979 whole entry): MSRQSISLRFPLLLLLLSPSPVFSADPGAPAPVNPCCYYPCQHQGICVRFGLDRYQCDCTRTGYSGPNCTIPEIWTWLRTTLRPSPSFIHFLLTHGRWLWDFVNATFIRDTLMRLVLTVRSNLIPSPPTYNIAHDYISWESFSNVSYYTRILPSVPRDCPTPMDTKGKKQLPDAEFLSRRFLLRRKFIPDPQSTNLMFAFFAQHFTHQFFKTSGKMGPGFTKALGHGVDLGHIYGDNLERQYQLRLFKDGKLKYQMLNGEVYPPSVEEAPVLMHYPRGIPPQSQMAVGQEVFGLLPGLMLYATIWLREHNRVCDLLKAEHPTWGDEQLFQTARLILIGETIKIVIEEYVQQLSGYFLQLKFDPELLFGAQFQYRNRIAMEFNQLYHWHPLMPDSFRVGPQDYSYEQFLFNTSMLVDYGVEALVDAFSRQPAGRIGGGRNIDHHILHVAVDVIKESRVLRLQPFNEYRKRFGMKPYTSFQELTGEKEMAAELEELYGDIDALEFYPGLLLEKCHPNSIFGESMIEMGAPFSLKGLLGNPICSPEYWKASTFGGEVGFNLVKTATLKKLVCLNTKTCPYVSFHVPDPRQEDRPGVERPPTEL

[2] = Nitric oxide release in PBS at pH 7.4 in 37 degC after 1.5 hrs; format: functional; parameters: concentration or dose not given beside the values
Summary of the method: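 Test compound at 1.0 · 10^-2 mM in phosphate buffer pH 7.4, incubated 37 °C for 1.5 h. Nitrite was quantified by Griess reaction. % NO released is relative to a theoretical maximum of 2 mol NO/mol for diazeniumdiolates, 1 mol/mol for nitrooxyethyl esters and 3 mol/mol for glycerol trinitrate. Mean of 3 measurements.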

[3] = Nitric oxide release in PBS in presence of 5 mM L-cysteine at pH 7.4 in 37 degC after 1.5 hrs; format: functional
Summary of the method: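 Phosphate buffer pH 7.4 containing 5.0 mM L-cysteine, with test compound at 1.0 · 10^-2 mM, kept at 37 °C for 1.5 h. Nitrite was determined by Griess reaction. % NO released is relative to a theoretical maximum of 1 mol NO/mol for nitrooxyethyl esters. Mean of 3 measurements.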

Serum = experiment: Nitric oxide in rat serum at pH 7.4 in 37 degC after 1.5 hrs; format: ADME, cell-free; parameters: concentration or dose not given beside the values; conditions: pH 7.4, 1.5 h
Summary of the method: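 Test compound at 1.0 · 10^-2 mM in phosphate buffer pH 7.4 with 90 µL rat serum added, incubated 37 °C for 1.5 h. Nitrite measured by Griess reaction. % NO released is relative to a theoretical maximum of 2 mol NO/mol for diazeniumdiolates and 1 mol/mol for nitrooxyethyl esters. Mean of 3 measurements.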

Ovis aries = species on record: Ovis aries; experiment: Selectivity index, ratio of IC50 for ovine COX1 to IC50 for ovine COX2
Summary of the method: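 Ovine COX-1 and COX-2 IC50s were measured by enzyme immunoassay kit. Deviation from the mean was <10%. The index is COX-1 IC50/COX-2 IC50.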

SMILES	IC50 [1]	Activity [2]	Activity [3]	Activity (Serum)	Ratio IC50 (Ovis aries)
CS(=O)(=O)c1ccc(/C=C(/C(=O)O)c2ccc(F)cc2)cc1	400 nM	–	–	–	–
COc1ccc(/C(=C\c2ccc(S(C)(=O)=O)cc2)C(=O)O)cc1	31600 nM	–	–	–	–
CS(=O)(=O)c1ccc(/C=C(/C(=O)OCCO[N+](=O)[O-])c2ccc(F)cc2)cc1	1600 nM	3.3%	7.6%	–	–
CS(=O)(=O)c1ccc(/C=C(/C(=O)O)c2ccc(Br)cc2)cc1	880 nM	–	–	–	–
CS(=O)(=O)c1ccc(/C=C(/C(=O)OCCO[N+](=O)[O-])c2ccc(Br)cc2)cc1	370 nM	1%	10.1%	–	–
O=[N+]([O-])OCC(CO[N+](=O)[O-])O[N+](=O)[O-]	–	2.8%	10.1%	–	–
CN(CCO)/[N+]([O-])=N/[O-].[Na+]	–	84.9%	–	85%	–
COc1ccc(/C(=C\c2ccc(S(C)(=O)=O)cc2)C(=O)OCCO[N+](=O)[O-])cc1	1100 nM	1.4%	9.2%	–	–
CS(=O)(=O)c1ccc(/C=C(/C(=O)OCCO[N+](=O)[O-])c2ccccc2)cc1	6200 nM	3%	8.5%	–	–
CC(=O)OCO/N=[N+](\[O-])N(C)CCOC(=O)/C(=C/c1ccc(S(C)(=O)=O)cc1)c1ccc(Br)cc1	–	3.5%	–	76.2%	–
CC(=O)OCO/N=[N+](\[O-])N(C)CCOC(=O)/C(=C/c1ccc(S(C)(=O)=O)cc1)c1ccc(F)cc1	–	3.6%	–	82.1%	–
CS(=O)(=O)c1ccc(/C=C(/C(=O)O)c2ccccc2)cc1	1500 nM	–	–	–	0.5
COc1ccc(/C(=C\c2ccc(S(C)(=O)=O)cc2)C(=O)OCCN(C)/[N+]([O-])=N/OCOC(C)=O)cc1	–	3.9%	–	77.6%	–
CC(=O)OCO/N=[N+](\[O-])N(C)CCOC(=O)/C(=C/c1ccc(S(C)(=O)=O)cc1)c1ccccc1	–	4.8%	–	83%	–
